# Screening data as filed in PubChem.
# Most compounds without a hit are left out; they make up all but 3.3% or so of the library.
# Lipid droplet – modulators of hepatic lipid droplet formation; inhibition, % at 6.5 µM; AML12 mouse hepatocytes, oleate lipid droplets, BODIPY imaging; AID 1656; hit rate 0.4% among 240,000;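 active = lipid droplet intensity inhibited by at least 50%, with more than 500 cells counted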
#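 Assay system: AML12 hepatocytes (mouse) / Also added: 100 µM oleic acid challenge / Times: overnight treatment with compound plus oleate / Detection: high-content imaging of BODIPY-stained droplets and DAPI nuclei / Evaluation: % inhibition of lipid droplet signal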
# HGIII-sPLA2 inh – Inhibits HGIII-sPLA2 liposome hydrolysis, primary screen | Q9NZ20 | QFRET BODIPY PC-A2 liposome hydrolysis, fluorescence | inhibition, % at 12.2 µM | hit rate 0.56% among 370,000;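 active = inhibition above mean plus 3 SD of compounds lying within the high and low control bounds, cut at about 19% in these data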;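 note: 0% = median of test compound wells and 100% = no enzyme DMSO wells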
# HTR2A ag – agonists of mouse serotonin 5-HT2A receptor (HTR2A); P35363; CHO-K1 mHTR2A beta-arrestin complementation, luminescence; percent of 30 µM serotonin response; activation, % at 7.6 µM; hit rate 0.66% among 360,000; AID 624169;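 active = activation above a run cutoff, the mean activation of all tested compounds plus 3 SD, cut at about 14% in these data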;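 note: 0% = plate median of compound wells and 100% = 30 µM serotonin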
# Arrestin-AP2 inh – blocks beta-arrestin peptide binding to AP2 adaptin; FITC-arrestin peptide / GST-AP2 beads, flow cytometry; AP2 beta2 appendage carries R879A mutation; inhibition, % at 10 µM; hit rate 0.31% among 340,000; AID 504490;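 active = inhibition above a set limit, near 3 SD of compounds lacking own fluorescence, cut at about 54% in these data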;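 note: plate controls were DMSO wells for no effect and 5 µM unlabelled arrestin peptide for full effect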
#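 System: GST-AP2 R879A glutathione beads. Medium: PBS with 0.05% Tween 20 and 0.1% BSA. Also added: FITC-arrestin peptide, 50 nM. Incubation: 12 min plus 1 h, RT. Measured by: high-throughput flow cytometry of beads, ex 488, em 535 nm. Evaluation: percent drop in bead-associated FITC signal.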
# PfM18AAP inh – blocks P. falciparum M18 aspartyl aminopeptidase | recombinant PfM18AAP, H-Glu-NHMec fluorogenic cleavage | inhibition, % at 7.35 µM | hit rate 1.2% among 290,000;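 active = inhibition above the campaign mean inhibition over all tested compounds plus 3 SD, cut at about 28% in these data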;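 note: 0% = plate median of test compound wells and 100% = 2 mM ZnCl2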
# CendR NRP1 mod – NRP-1/CendR interaction modulation. O14786. FAM-RPARPAR peptide binding to NRP-1, fluorescence polarization. inhibition, % at 25 µM. hit rate 0.85% among 360,000. AID 602438;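 active = inhibition or corrected inhibition above about 18%, plus a signal ratio from 0.5 to 1.5, limit read from the data, passing the limit was not always enough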
# OPRM1 ag – activates human mu opioid receptor in HTR2A counterscreen; activation, % at 9.3 µM; hit rate 5.3% among 2,300; shares compounds with HTR2A ag; U2OS OPRM1 beta-arrestin PathHunter, luminescence; DMSO 0%, DAMGO 9.3 µM 100%;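 active = mean activation above the mean of DMSO-only wells plus 3 SD, cut at about 0.5% in these data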
# Target sequence (P35372 whole entry, looked up): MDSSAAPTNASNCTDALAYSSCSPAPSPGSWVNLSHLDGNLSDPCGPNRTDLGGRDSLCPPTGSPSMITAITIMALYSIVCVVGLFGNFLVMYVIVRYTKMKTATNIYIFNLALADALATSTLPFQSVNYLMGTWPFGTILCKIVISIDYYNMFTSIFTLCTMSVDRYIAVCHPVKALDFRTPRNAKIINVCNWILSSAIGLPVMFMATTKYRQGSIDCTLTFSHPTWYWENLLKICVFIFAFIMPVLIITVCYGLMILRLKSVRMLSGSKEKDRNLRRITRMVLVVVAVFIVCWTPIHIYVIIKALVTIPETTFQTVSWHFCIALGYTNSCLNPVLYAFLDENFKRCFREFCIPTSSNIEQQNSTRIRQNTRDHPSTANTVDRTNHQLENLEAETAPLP
# HTR2A ag conf – mouse HTR2A agonism confirmed; shares compounds with HTR2A ag; activation, % at 7.6 µM; hit rate 19% among 2,300; CHO-K1 PathHunter beta-arrestin recruitment, luminescence; DMSO 0%, 30 µM serotonin 100%;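 active = mean activation across triplicates above the hit threshold derived in the original primary screen, cut at about 15% in these data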
# Starred values were filed as active, the others as inactive; . = no result shown.
SMILES,Lipid droplet,HGIII-sPLA2 inh,HTR2A ag,Arrestin-AP2 inh,PfM18AAP inh,CendR NRP1 mod,OPRM1 ag,HTR2A ag conf
Cc1cc(Cl)ccc1NNC(=O)c1cccs1,2,-5,3,-11,18,4,.,.
Cc1ccc(SCC(=O)NC(=O)NC(C)C)c(C)c1,-11,-3,16*,17,-14,4,0,5
CCOC(=O)CC[C@@H]1CC[C@]2(CCCN(Cc3nccs3)C2)O1,.,15,.,.,.,.,.,.
CCC1=C(OC(=O)N(CC)CC)N2C(=O)OC(=NCC3CC3)[C@]2(Cc2ccccc2)[C@H]2C1=CC[C@H]1C(=O)N(c3ccccc3)C(=O)[C@H]12,-39,-32,-2,2,.,4,.,.
O=C(NC1CCCC1)C1CCCN1S(=O)(=O)c1cccc2cccnc12 (configuration not stated),.,14,22*,1,0,7,0,-1
Cc1ccc(/C=C(\NC(=O)c2ccccc2)C(=O)NC(Cc2ccccc2)C(=O)O)cc1 (configuration not stated),-22,4,4,44,3,-10,.,.
CCOC1=C2[C@@H](CN(S(=O)(=O)c3ccc(C)cc3)[C@H]2c2ccc(Cl)cc2)[C@H]2C(=O)N(c3ccccc3)C(=O)[C@H]2C1,.,-5,21*,.,.,10,-1,-2
O=C(/C=C(\Nc1ccc(Br)c(F)c1)c1ccccc1)c1ccccc1,.,3,.,.,.,.,.,.
CC(C)C(=O)NC(CC(=O)O)c1ccccc1 (configuration not stated),-1,0,3,3,-2,-13,.,.
COc1ccc(CN2CCN(c3ccccn3)CC2)c(OC)c1,.,0,40*,-8,3,15,0,82*
CCC[C@H]1[C@@H](NC(=O)C#Cc2ccccc2)CC[C@@]23CCCN2C(=O)CCC[C@@H]13,.,-4,.,.,.,.,.,.
CC(=O)N1C[C@@H](CO)[C@@H](N(C)C(=O)Nc2cccc3ccccc23)C[C@H]1c1ccccc1,.,-1,.,.,.,.,.,.
CCCn1c(N)c(Sc2ccc(Cl)cc2)c(=O)n(CCC)c1=O,-6,-9,23*,8,1,-3,-1,6
Cc1ccc2nc(C(=O)N3CCCC(Nc4ccc(F)cc4)C3)cn2c1 (configuration not stated),3,-3,-1,10,-9,5,.,.
CN1CCCCC(NC(=O)c2cccc(F)c2)C1=O (configuration not stated),.,5,.,.,.,.,.,.
Cc1nc2cc(-c3ccc(Br)cc3)[nH]n2c(=O)c1Cl,-1,-8,18*,0,-5,2,-1,-3
Cc1ccc(C(=O)Nc2cc(=O)n(C)c(=O)n2C)cc1C,.,-1,16*,5,1,-16,0,-2
COc1cc(NC(=O)c2ccc3c(SCC(=O)O)c4c(nc3c2)CCC4)cc(OC)c1OC,7,-2,-3,11,16,0,.,.
COc1ccc(CCC(=O)NNC(=O)Cn2nc(C)cc2C)cc1,5,10,17*,16,8,6,-1,-7
CC(C)[C@H]1COCCS(=O)(=O)N1Cc1ccccc1-c1ccccc1,.,2,-1,-7,.,6,.,.
CCc1ccc(NS(=O)(=O)c2c(C(=O)N3CCOCC3)c(C)n(C)c2C)cc1,7,-4,7,45,0,-9,.,.
CC(Sc1ccccc1)C(=O)Nc1cccc(N(C)S(C)(=O)=O)c1 (configuration not stated),-7,-8,17*,1,1,7,-1,-5
COc1ccc(CCC(=O)Nc2cc(S(=O)(=O)N3CCCCC3)ccc2N(C)C)cc1,.,6,0,-1,.,12,.,.
